Data set [1] is filed under the species Homo sapiens. The data set can be described thus: Selectivity ratio of IC50 for GST tagged human recombinant JAK3 catalytic domain expressed in baculovirus to IC50 for GST tagged human recombinant JAK1 catalytic domain expressed in baculovirus. A digest of the protocol: (§1)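 Both IC50s come from the same microfluidic mobility-shift (Caliper) assay with 1 mM ATP. The read-out is inhibition of phosphorylation of a peptide substrate by JAK1, JAK2 or JAK3. Each IC50 is a geometric mean of at least three determinations.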

The species named for data set [2] is Homo sapiens. The data set is described as follows: Selectivity ratio of IC50 for GST tagged human recombinant JAK2 catalytic domain expressed in baculovirus to IC50 for GST tagged human recombinant JAK1 catalytic domain expressed in baculovirus. A digest of the protocol:
as §1

Data set [3] has as its target Non-receptor tyrosine-protein kinase TYK2 (Homo sapiens, UniProt P29597). The data set can be described thus: Inhibition of Tyk2 (unknown origin) using peptide substrate preincubated for 60 mins followed by substrate addition and measured after 60 mins by microfluidic assay. A digest of the protocol:
(§2)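 Caliper microfluidic assay of peptide-substrate phosphorylation by the relevant JAK enzyme, run at 1 mM ATP; IC50 values are geometric means of at least three determinations.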

For data set [4], the system named is Liver. The data set is described as follows: Metabolic stability in human liver microsomes assessed per mg protein. It counts as ADME, microsome. A digest of the protocol:
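Metabolic stability measured as turnover in human liver microsomes.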
In general terms: Liver microsomes are vesicles of endoplasmic reticulum, rich in cytochrome P450 enzymes.

The target in data set [5] is T1, Tyrosine-protein kinase JAK3 (Homo sapiens, UniProt P52333).
T1 sequence (P52333 whole entry): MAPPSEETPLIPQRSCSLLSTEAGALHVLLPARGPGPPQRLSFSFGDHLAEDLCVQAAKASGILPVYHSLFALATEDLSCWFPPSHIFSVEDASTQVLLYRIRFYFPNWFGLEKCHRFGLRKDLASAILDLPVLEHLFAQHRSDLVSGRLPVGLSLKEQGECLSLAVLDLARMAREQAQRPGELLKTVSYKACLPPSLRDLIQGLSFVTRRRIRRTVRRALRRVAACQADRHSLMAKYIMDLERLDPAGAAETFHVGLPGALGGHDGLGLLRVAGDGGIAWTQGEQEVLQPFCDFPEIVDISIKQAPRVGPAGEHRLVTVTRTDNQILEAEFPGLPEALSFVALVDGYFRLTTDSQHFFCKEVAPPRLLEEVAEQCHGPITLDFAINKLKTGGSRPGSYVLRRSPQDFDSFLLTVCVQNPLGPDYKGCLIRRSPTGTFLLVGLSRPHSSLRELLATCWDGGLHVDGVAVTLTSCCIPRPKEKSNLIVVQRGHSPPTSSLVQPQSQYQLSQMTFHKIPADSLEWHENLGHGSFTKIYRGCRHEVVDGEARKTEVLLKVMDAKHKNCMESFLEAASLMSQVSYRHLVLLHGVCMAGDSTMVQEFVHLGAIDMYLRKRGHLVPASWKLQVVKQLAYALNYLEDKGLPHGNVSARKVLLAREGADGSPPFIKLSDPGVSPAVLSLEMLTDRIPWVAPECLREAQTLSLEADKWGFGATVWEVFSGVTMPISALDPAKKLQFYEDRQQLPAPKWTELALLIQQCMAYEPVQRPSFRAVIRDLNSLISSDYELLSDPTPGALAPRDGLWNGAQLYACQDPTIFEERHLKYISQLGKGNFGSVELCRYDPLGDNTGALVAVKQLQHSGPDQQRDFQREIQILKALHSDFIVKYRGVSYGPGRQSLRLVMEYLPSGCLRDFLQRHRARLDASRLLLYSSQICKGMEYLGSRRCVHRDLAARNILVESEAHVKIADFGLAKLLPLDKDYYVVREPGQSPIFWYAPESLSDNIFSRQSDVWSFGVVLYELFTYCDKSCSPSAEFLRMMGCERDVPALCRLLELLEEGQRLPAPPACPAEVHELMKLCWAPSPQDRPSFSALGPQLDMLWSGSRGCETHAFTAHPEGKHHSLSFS
The data set can be described thus: Inhibition of GST tagged human recombinant JAK3 catalytic domain expressed in baculovirus using peptide substrate preincubated for 60 mins followed by substrate addition and measured after 60 mins by microfluidic assay. A digest of the protocol:
as §2

Data set [6] has as its target Tyrosine-protein kinase JAK2 (Homo sapiens, UniProt O60674). The data set can be described thus: Inhibition of GST tagged human recombinant JAK2 catalytic domain expressed in baculovirus using peptide substrate preincubated for 60 mins followed by substrate addition and measured after 60 mins by microfluidic assay. A digest of the protocol:
as §2

The target in data set [7] is Tyrosine-protein kinase JAK1 (Homo sapiens, UniProt P23458). The data set is described as follows: Inhibition of GST tagged human recombinant JAK1 catalytic domain expressed in baculovirus using peptide substrate preincubated for 60 mins followed by substrate addition and measured after 60 mins by microfluidic assay.
Sequence of Tyrosine-protein kinase JAK1 (P23458 whole entry, the tested form may be a part): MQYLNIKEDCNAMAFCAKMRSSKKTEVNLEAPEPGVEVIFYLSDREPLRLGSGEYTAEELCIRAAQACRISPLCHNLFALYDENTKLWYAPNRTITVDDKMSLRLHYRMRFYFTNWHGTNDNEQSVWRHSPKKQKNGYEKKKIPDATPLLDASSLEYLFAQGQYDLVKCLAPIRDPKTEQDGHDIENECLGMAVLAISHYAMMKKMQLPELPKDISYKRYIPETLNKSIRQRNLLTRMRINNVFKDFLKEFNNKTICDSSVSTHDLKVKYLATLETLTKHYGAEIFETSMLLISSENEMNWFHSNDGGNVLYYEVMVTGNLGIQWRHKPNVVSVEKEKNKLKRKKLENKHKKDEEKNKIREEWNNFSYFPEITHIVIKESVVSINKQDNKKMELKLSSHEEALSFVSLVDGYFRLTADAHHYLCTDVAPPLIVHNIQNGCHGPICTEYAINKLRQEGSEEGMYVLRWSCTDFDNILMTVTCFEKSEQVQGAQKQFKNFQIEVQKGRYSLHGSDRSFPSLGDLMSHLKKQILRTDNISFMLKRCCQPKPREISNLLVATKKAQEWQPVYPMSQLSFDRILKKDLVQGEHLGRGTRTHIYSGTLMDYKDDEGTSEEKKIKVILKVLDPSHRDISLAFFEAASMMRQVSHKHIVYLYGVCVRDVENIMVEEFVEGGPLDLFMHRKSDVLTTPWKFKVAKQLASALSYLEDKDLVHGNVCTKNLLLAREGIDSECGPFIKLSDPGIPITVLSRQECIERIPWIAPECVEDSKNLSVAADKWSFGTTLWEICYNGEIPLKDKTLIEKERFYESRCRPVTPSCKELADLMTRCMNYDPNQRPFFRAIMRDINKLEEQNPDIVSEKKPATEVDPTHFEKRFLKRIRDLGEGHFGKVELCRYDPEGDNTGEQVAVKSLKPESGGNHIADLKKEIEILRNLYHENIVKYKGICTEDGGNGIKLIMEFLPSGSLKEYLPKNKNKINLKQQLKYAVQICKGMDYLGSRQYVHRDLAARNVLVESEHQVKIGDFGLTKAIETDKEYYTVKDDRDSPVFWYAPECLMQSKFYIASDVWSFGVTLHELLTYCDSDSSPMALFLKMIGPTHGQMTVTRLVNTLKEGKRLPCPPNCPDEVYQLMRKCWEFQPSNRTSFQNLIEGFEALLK
Data set [8] has as its target T2, Tyrosine-protein kinase JAK3 (Homo sapiens) (UniProt P52333).
T2 sequence (whole entry): T1 sequence (P52333 whole entry)
The data set is described as follows: Inhibition of GST tagged human recombinant JAK3 catalytic domain expressed in baculovirus assessed as time taken for inhibition to reverse by 50% by dilution recovery based microfluidic mobility shift assay. The procedure, abridged: (§3)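 JAK3 inhibition kinetics measured by continuous dilution-recovery in a microfluidic mobility shift format; offset rate (min−1) converted to a recovery T1/2.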

The target in data set [9] is Mitogen-activated protein kinase kinase kinase kinase 4 (Homo sapiens) (UniProt O95819). The data set can be described thus: Inhibition of MAP4K4 (unknown origin) at 1 uM relative to control.
Sequence of Mitogen-activated protein kinase kinase kinase kinase 4 (Homo sapiens) (O95819 2-1239 limits assumed): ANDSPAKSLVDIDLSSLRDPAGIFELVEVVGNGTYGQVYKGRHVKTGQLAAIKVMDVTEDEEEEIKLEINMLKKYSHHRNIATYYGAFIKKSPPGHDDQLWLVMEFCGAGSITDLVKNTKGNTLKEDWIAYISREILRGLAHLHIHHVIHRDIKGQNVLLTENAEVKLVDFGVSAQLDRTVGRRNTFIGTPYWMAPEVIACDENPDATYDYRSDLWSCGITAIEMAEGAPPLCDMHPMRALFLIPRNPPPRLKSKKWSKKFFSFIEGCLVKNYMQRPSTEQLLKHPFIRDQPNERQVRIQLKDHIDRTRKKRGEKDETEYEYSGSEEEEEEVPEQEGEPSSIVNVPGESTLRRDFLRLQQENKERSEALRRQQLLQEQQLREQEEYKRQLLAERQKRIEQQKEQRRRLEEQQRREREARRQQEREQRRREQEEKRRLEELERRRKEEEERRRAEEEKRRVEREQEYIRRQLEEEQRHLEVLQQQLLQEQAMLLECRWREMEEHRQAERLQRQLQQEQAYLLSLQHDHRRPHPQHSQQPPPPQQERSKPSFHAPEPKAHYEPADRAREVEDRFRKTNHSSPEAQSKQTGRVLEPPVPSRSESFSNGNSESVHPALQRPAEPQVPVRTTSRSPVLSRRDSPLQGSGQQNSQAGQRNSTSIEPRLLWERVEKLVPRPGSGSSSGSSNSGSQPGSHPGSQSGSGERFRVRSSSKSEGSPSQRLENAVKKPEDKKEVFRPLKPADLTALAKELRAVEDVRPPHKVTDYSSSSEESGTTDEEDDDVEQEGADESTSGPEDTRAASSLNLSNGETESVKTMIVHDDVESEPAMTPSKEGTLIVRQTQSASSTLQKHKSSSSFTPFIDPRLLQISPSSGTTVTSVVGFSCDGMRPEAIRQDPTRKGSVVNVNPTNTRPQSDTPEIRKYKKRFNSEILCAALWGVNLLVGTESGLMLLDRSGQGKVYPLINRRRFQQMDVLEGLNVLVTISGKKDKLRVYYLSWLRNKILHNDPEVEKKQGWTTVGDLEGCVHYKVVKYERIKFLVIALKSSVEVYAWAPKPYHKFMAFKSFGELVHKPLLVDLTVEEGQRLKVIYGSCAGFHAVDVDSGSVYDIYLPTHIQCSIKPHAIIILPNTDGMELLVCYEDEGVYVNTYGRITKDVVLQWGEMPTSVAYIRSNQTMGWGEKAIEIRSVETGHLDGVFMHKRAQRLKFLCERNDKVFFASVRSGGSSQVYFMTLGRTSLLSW
In data set [10] the target is T3, Janus Kinase (JAK) (Homo sapiens, UniProt P52333+P23458+O60674+P29597). The data set is described as follows: Inhibition of JAK in human PBMC assessed as reduction in human recombinant IL-2/mouse anti-human CD3 stimulated IFNgamma production preincubated for 1 hr followed by IL2/CD3 stimulation measured after 18 hrs by ELISA. The procedure, abridged:
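Primary PBMCs stimulated with IL-2; inhibition of IFNγ release measured. IC50 values are geometric means of at least three determinations.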
Background: ELISA stands for enzyme-linked immunosorbent assay.

A short description of data set [11]: Drug metabolism in human liver microsomes assessed as UGT-mediated compound glucuronidation per mg protein in presence of microsomal activator Brij58 and cofactor UDPGA. It counts as ADME. The procedure, abridged:
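Human liver microsomes supplemented with the activator Brij58 and cofactor UDPGA, NADPH omitted, to measure phase II glucuronidation turnover.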

Data set [12] addresses T2, Tyrosine-protein kinase JAK3 (Homo sapiens). The data set can be described thus: Inhibition of GST tagged human recombinant JAK3 catalytic domain expressed in baculovirus assessed as offset rate by dilution recovery based microfluidic mobility shift assay. The procedure, abridged:
as §3

Data set [13] can be described thus: Aqueous solubility of the compound. It counts as physicochemical. The following applies: buffer.
The target of data set [14] is T3, Janus Kinase (JAK).
The target in data set [15] is T3, Janus Kinase (JAK). The source holds these as a separate data set.

pIC50: −log10 of the molar value. The source made the active and inactive calls. No cut-off for these calls is given here.

Sequence of Tyrosine-protein kinase JAK2 (O60674 whole entry, the tested form may be a part): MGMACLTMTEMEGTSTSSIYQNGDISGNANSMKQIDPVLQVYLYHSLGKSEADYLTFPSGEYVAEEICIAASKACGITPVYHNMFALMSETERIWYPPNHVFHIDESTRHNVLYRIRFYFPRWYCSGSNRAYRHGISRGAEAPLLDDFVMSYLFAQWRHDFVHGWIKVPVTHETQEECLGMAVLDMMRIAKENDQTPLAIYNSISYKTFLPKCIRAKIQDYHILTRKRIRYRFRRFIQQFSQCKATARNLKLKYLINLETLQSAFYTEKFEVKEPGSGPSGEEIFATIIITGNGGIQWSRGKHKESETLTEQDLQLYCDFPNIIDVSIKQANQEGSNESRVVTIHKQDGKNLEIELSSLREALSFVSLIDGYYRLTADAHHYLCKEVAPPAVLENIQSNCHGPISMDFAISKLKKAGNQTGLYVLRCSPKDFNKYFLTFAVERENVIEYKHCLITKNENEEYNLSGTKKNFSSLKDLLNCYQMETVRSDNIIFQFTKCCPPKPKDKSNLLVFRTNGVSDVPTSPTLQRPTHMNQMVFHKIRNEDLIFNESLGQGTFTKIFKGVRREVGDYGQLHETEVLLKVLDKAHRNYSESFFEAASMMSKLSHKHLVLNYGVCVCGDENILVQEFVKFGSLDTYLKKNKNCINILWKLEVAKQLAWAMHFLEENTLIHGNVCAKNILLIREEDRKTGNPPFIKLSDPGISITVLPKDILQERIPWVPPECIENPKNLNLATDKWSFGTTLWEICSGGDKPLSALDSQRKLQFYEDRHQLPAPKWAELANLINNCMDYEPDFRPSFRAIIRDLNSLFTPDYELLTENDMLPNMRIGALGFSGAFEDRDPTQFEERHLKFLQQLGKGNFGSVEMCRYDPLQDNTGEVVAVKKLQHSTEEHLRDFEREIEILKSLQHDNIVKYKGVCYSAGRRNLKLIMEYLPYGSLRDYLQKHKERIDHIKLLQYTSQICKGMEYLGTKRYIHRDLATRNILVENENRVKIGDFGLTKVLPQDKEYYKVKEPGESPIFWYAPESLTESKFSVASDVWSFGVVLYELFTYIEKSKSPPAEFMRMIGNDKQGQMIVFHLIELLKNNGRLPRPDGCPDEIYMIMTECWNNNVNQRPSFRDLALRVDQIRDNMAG
T3 sequence (O60674 whole entry, looked up, one chain of several): as the sequence (O60674 whole entry, the tested form may be a part) above
T3 sequence (P23458 whole entry, looked up, one chain of several): as the sequence (P23458 whole entry, the tested form may be a part) above
T3 sequence (P29597 whole entry, looked up, one chain of several): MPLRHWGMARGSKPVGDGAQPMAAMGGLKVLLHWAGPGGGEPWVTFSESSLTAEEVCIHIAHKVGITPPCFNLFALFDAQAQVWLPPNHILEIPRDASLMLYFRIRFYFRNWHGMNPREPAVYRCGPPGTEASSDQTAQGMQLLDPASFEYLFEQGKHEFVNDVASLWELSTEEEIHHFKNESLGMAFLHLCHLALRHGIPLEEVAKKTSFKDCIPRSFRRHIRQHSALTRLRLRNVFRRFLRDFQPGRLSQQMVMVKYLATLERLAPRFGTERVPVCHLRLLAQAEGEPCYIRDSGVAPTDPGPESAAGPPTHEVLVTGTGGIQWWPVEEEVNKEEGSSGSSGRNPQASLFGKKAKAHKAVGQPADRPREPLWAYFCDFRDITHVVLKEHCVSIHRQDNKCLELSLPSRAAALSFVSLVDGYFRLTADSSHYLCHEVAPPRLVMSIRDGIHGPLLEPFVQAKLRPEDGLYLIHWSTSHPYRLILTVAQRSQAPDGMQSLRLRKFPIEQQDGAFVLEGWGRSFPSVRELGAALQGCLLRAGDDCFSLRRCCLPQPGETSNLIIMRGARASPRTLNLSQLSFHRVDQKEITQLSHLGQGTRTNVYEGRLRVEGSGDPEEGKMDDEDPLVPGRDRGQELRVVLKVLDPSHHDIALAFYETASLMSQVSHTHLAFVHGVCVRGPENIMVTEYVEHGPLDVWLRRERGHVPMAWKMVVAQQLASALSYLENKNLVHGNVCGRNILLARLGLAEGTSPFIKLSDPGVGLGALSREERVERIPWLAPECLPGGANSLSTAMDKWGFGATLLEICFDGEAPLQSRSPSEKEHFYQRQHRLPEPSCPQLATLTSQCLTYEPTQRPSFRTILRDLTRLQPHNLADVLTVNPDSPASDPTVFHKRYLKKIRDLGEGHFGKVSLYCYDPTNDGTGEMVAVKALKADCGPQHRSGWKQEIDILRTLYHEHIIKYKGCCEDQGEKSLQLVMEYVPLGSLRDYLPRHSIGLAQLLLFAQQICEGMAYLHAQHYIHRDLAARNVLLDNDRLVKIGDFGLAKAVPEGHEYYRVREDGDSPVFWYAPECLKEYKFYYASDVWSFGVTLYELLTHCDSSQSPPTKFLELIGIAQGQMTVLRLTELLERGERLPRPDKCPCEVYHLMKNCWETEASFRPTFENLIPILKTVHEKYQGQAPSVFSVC
Sequence of Non-receptor tyrosine-protein kinase TYK2 (P29597 whole entry): as the sequence (P29597 whole entry, looked up, one chain of several) above

For the molecule `C[C@@H]1CCN(C(=O)CC#N)C[C@@H]1N(C)c1ncnc2[nH]ccc12`, the Ratio IC50 came to 3 in data set [1] and 5 in [2].
One may read the pIC50 as −log10 of the IC50, conventionally taken in molar units. In general, inhibition refers to the drop in the measured response relative to a control, in per cent. A lower inhibition goes with a weak effect. As a reminder, the IC50 is the midpoint of a concentration-inhibition curve. For `CCc1cc(O)ccc1-c1ccc2c(-c3nc4ccccc4[nH]3)n[nH]c2c1`, the pIC50 in data set [3] is 8.04; in data set [5] it was 8.08; in data set [6], 8.66; in data set [7] it was 9.40. The Stability in data set [4] was found to be 35 µL/min. The T1/2 in data set [8] was determined as 1.9 h; in [14], 6.5 h. For the same molecule, the inhibition in data set [9] was above 85%. Further, in data set [10], the IC50 was 10.5 nM. In addition, the Drug metabolism in data set [11] was found to be 49 µL/min. Also, the K in data set [12] is 0.006 min⁻¹. Moreover, the solubility result in [13] is “Insoluble”. Further, the TDI entry in [15] is “Active”.

The values above are taken from ChEMBL document CHEMBL4002590, “Design and Synthesis of a Pan-Janus Kinase Inhibitor Clinical Candidate (PF-06263276) Suitable for Inhaled and Topical Delivery for the Treatment of Inflammatory Diseases of the Lungs and Skin” (J Med Chem, 2017).
